Source: PubChem BioAssay
Shown are actives, neighbours in structure and some others; about 3.7% of the full set was active somewhere.
KCNQ1 pot: human KCNQ1 channel potentiation or activation | P51787 | CHO-K1 KCNQ1, thallium flux FluxOR fluorescence; hits give high values | B-score at 10 µM | hit rate 0.35% among 310,000;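 active = fluorescence ratio B-score, a plate-corrected score, at least three library SD, with initial intensity B-score within 5 SD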
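System: Stable KCNQ1 CHO-K1 line | Incubation: 90 min dye loading and 20 min compound exposure, both at room temperature | Measure: Ratio B score | Medium: Assay buffer for compound exposure, DMSO matched across wells | Compound dosing: Single-concentration screen | Probe or stimulus: K+/Tl+ depolarizing stimulus | Measured by: Kinetic FluxOR fluorescence, 10 s baseline plus 110 s post-stimulus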
hERG rescue: compounds protecting human hERG from proarrhythmic drug block; activation (rescue from dofetilide block), less the hit threshold, % at 10 µM; Q12809; hit rate 0.51% among 310,000; CHO-hERG, FluxOR thallium flux, dofetilide IC70 present;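 active = activation above the mean of controls blocked by dofetilide plus 5 SD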;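 also: thallium influx through hERG after potassium depolarization seen as dye fluorescence rise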
Kir21 inh: Kir2.1 (mouse) channel inhibition; HEK293-Kir2.1, FluxOR thallium flux fluorescence; hits give low values; B-score at 10 µM; P35561; hit rate 0.85% among 310,000;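 active = fluorescence ratio B-score at or below minus 3 SD of library scores, with starting-brightness B-score within 2 SD, cut at about -4.2 in these data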;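 also: channel flux triggered by added potassium and thallium sulfate stimulus; B-score of peak minus minimum fluorescence over baseline after thallium stimulus; more negative B-score means stronger Kir2.1 block with less thallium influx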
Target sequence (P35561 whole entry, looked up): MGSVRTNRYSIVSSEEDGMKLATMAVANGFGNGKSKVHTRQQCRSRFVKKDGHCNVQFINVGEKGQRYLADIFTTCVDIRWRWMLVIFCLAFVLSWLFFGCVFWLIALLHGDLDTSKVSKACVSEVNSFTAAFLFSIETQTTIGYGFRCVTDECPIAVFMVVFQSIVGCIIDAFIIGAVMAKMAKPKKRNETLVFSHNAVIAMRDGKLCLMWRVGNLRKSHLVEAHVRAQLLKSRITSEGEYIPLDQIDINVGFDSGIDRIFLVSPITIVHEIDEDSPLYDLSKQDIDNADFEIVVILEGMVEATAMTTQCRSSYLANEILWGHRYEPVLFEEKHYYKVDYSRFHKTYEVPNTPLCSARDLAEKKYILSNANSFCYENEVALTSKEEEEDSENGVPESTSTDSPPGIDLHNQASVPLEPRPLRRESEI
KCNK3 block: human KCNK3 channel inhibition, primary screen. O14649. CHO-KCNK3 thallium flux, FluxOR fluorescence; hits give low values. B-score at 10 µM. hit rate 0.84% among 340,000;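 active = B-score under library mean minus 4 SD, starting fluorescence ratio at most library mean plus 5 SD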;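 also: more negative B-score means stronger inhibition of thallium flux through KCNK3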
KCNK9 block: blocks the human KCNK9 two-pore domain potassium channel; Q9NPC2; HEK293 KCNK9, FluxOR thallium flux fluorescence; hits give low values; B-score at 10 µM; hit rate 1.2% among 310,000; AID 488922;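 active = ratio B-score over 3 SD below the library mean, with starting fluorescence within 5 SD of its mean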;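 also: negative B-score means less thallium flux so channel inhibition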
KCNQ1 block: inhibitors of human KCNQ1 potassium channel. P51787. CHO-K1 KCNQ1, FluxOR thallium flux fluorescence; hits give high values. B-score at 10 µM. hit rate 1.3% among 310,000;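 active = compounds whose thallium flux B-score, printed positive for inhibition, exceeds three library SD while starting fluorescence stays within three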;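 also: channel opened by potassium depolarization with thallium stimulus after 20 min compound exposure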
KCNK3 inh conf: human KCNK3 channel inhibition, confirmation assay; ratio percent of control, % at 10 µM; AID 651638; shares compounds with KCNK3 block; CHO-KCNK3 thallium flux, FluxOR fluorescence; 0% buffer, 100% carvedilol maximal block; hit rate 99% among 2,400;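 active = ratio percent of control, averaged over triplicates, above buffer control mean plus 5 SD, cut at about 64% in these data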;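 also: ratio is the fluorescence rise from min to max over baseline after thallium stimulus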
KCNK3 noninduced: KCNK3 inhibitor counter-screen hit in non-induced cells. non-induced KCNK3 parental cells, FluxOR thallium flux; hits give low values. shares compounds with KCNK3 block. hit rate 40% among 2,400. thallium flux ratio (lower = more inhibition) at 10 µM;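 active = thallium flux ratio, averaged over three wells, more than 5 SD below the buffer control mean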;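 also: host cells are CHO cells without KCNK3 induction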
Large screens that a line does not name were inactive (follow-up assays come after a bar, where shown).

Cc1noc(C)c1S(=O)(=O)Nc1ccc2c(c1)C(=O)N([C@H](C)CO)C[C@H](C)[C@@H](CN(C)S(=O)(=O)c1ccccc1)O2	none (no result: KCNQ1 pot, hERG rescue, Kir21 inh, KCNK9 block, KCNQ1 block)
O=C(CCNS(=O)(=O)c1ccc(Cl)cc1)N1CCOCC1	none
COC(=O)C1=C(C)N=C2SC(C)C(=O)N2C1c1cccs1 (centres undefined)	KCNK3 block -12 | KCNK3 inh conf inactive | KCNK3 noninduced inactive
CC1CN(c2nc3ccccc3nc2SCC(=O)Nc2ccc(F)cc2)CC(C)O1 (centres undefined)	KCNK3 block -8.7 | KCNK3 inh conf 106 | KCNK3 noninduced 0.14
Cc1noc(C)c1COc1ccccc1C(=O)NC1CCC(C)CC1 (centres undefined)	KCNK3 block -10 | KCNK3 inh conf 106 | KCNK3 noninduced inactive
CCN1CCN(c2c(/C=C3\SC(=S)N(Cc4ccco4)C3=O)c(C)c(C#N)c(=O)n2C)CC1	KCNK3 block -16, KCNQ1 block 7 | KCNK3 inh conf 141.3 | KCNK3 noninduced 0.0893
COc1ccc(OC)c(CCNC(=O)c2ccc3c(=O)[nH]c4c(C(=O)NC(C)C)sc(=S)n4c3c2)c1	KCNK3 block -11.4, KCNQ1 block 10 | KCNK3 inh conf 128.7 | KCNK3 noninduced inactive
Oc1ccccc1/C=N/NC(=S)NC1CC2C=CC1C2 (centres undefined)	none
CC(O)CN1C(=O)C(CC(=O)Nc2ccc(Cl)cc2)SC1=Nc1ccccc1 (centres undefined)	KCNK3 block -9.5 | KCNK3 inh conf 110 | KCNK3 noninduced inactive
COc1cc2ccc3c(CCN(C)C)cc(OC)c(OC)c3c2cc1OC	none
Cc1csc(SCC(=O)NCc2ccccc2)n1	none
CC(C)C1CC(CCNCc2ccc(N(C)C)cc2)(c2ccccc2)CCO1 (centres undefined)	none
O=C(CNC(=O)c1ccc(Br)o1)NNC(=O)COc1ccccc1Cl	none (no result: KCNQ1 pot, hERG rescue, Kir21 inh, KCNK9 block, KCNQ1 block)
O=C(Nc1ccccc1N1CCCCC1)c1cccc(OC(F)F)c1	KCNK3 block -10 | KCNK3 inh conf 117 | KCNK3 noninduced 0.15
COc1ccc(Br)cc1CNC(=O)CN1C(=O)C(c2ccccc2)Oc2cccnc21 (centres undefined)	KCNK3 block -10.3 | KCNK3 inh conf 95.0 | KCNK3 noninduced inactive
COc1cc(NC(=O)CN2C(=O)COc3ccc(S(=O)(=O)N4CCCCC4)cc32)cc(OC)c1	KCNK3 block -8.81 | KCNK3 inh conf 113.0 | KCNK3 noninduced inactive
O=C(N/N=C/c1ccccc1)c1ccc(CN2C(=O)c3cccc4cccc2c34)cc1	none
CC1CCN(C(CNS(=O)(=O)c2ccccc2)c2ccccc2)CC1 (centres undefined)	KCNK3 block -12.6 (no result: KCNQ1 pot, hERG rescue, Kir21 inh, KCNK9 block, KCNQ1 block) | KCNK3 inh conf 61.0 | KCNK3 noninduced inactive
CC1CC2=C(NC(=S)NC2c2cccc(F)c2)/C(=C/c2cccc(F)c2)C1 (centres undefined)	none
C/C(=N\Nc1cccc2cccnc12)c1ccccc1O	KCNK3 block -10.4 | KCNK3 inh conf 108.0 | KCNK3 noninduced inactive
Cc1onc(-c2ccccc2)c1C(=O)OCCOc1ccc([N+](=O)[O-])cc1[N+](=O)[O-]	KCNK3 block -10 | KCNK3 inh conf 92 | KCNK3 noninduced inactive
Cn1ccsc1=NC(=O)c1cc(S(=O)(=O)N2CCOCC2)ccc1F	none
COc1ccc(S(N)(=O)=O)cc1C(=O)OCC(=O)N1CCCC(C)C1 (centres undefined)	none (no result: KCNQ1 pot, hERG rescue, Kir21 inh, KCNK9 block, KCNQ1 block)
C[n+]1c(/C=C/c2ccc(O)cc2)ccc2ccccc21	none
COc1cccc(CNC(=O)CCC2CCCN(Cc3ccc4c(c3)CCO4)C2)c1 (centres undefined)	none
CN(C)/N=C/c1ccc([N+](=O)[O-])cc1[N+](=O)[O-]	none
Cc1cccc(CSCCNC(=O)CSCc2ccc([N+](=O)[O-])cc2)c1	none
CN1CCN(C2=C(Cl)C(=O)c3ccccc3C2=O)CC1	KCNK3 block -14 (no result: KCNQ1 pot, hERG rescue, Kir21 inh, KCNK9 block, KCNQ1 block) | KCNK3 inh conf 160 | KCNK3 noninduced 0.057
OCc1c(OCc2cccc(F)c2)ccc2ccccc12	KCNK3 block -9.5 | KCNK3 inh conf 97.3 | KCNK3 noninduced inactive
COc1cccc(O)c1CN1CCC(C(=O)Nc2ccc(-c3cccc(C)c3)cc2)CC1	KCNK3 block -11, KCNQ1 block 6 | KCNK3 inh conf 125 | KCNK3 noninduced inactive
Cn1nnnc1Sc1ncnc2scc(-c3cc4ccccc4o3)c12	KCNK3 block -13 (no result: KCNQ1 pot, hERG rescue, Kir21 inh, KCNK9 block, KCNQ1 block) | KCNK3 inh conf 118 | KCNK3 noninduced inactive
CN(C)C(=O)CSc1nc(-c2cccs2)c(-c2cccs2)[nH]1	none
CN(Cc1c(C(=O)N/N=C/c2cccc(Cl)c2)nnn1-c1nonc1N)c1ccccc1	none
O=C(COc1ccc(Cl)cc1)Nc1nc(-c2cccs2)cs1	KCNK3 block -9.3 | KCNK3 inh conf 127 | KCNK3 noninduced 0.15
Cc1c(C(=O)N2CCN(c3ccc(C(F)(F)F)cn3)CC2)oc2ccccc12	KCNK3 block -11.5 | KCNK3 inh conf 135.3 | KCNK3 noninduced 0.148
Cc1ccc(NC(=O)C2C3CCC(O3)C2C(=O)O)cc1Cl (centres undefined)	none
CCCCN(C)Cc1cc(=O)oc2ccc3ccccc3c12	KCNK3 block -9.29 | KCNK3 inh conf 120.0 | KCNK3 noninduced 0.146
COc1ccccc1/C=C/C1C(C(=O)OCC(C)C)=C(C)N=C2SCCC(=O)N21 (centres undefined)	KCNK3 block -9.3 | KCNK3 inh conf 92 | KCNK3 noninduced 0.16
COc1ccc(C(=O)NCc2nnc(SCC(=O)Nc3nc4ccc(C)cc4s3)o2)cc1OC	none
Cc1ccc(S(=O)(=O)N(C)C)cc1NC(=O)COC(=O)c1c(-c2ccccc2)noc1C	KCNK3 block -9.05 | KCNK3 inh conf 91.3 | KCNK3 noninduced inactive
COc1cc(C(=O)Nc2ccccc2N2CCCCC2)cc(OC)c1OC	KCNK3 block -10 | KCNK3 inh conf 126 | KCNK3 noninduced 0.12
C=CCOc1ccc(C(=O)c2ccccc2)c(OCC(=O)NC2(C#N)CCCC2)c1	KCNK3 block -8.7 | KCNK3 inh conf 90 | KCNK3 noninduced inactive
O=C(NCCO)N1c2ccccc2Sc2ccccc21	none
CC(=Nc1ccc(Br)cc1)c1sc2ccccc2c1O	KCNK3 block -10.9 | KCNK3 inh conf 131.0 | KCNK3 noninduced inactive
O=C(N/N=C/C1C(c2ccccc2)C1(Cl)Cl)c1cccc(Br)c1 (centres undefined)	KCNK3 block -13, KCNK9 block -7.35, KCNQ1 block 10 | KCNK3 inh conf 114.7 | KCNK3 noninduced inactive
COc1cccc(C(=O)NCc2ccco2)c1OC	none
Cc1ccc(OCc2ccccc2Br)c([N+](=O)[O-])n1	none
CCC(=O)Nc1c2c(nn1-c1ccc(OC)cc1)CSC2	none
